The text below walks through data of ChEMBL document CHEMBL4396885, “Thioether-based 2-aminobenzamide derivatives: Novel HDAC inhibitors with potent in vitro and in vivo antitumor activity” (Eur J Med Chem, 2019).

The subject of experiment [1] is A549. In words: Antiproliferative activity against human A549 cells assessed as growth inhibition at 8 uM after 72 hrs by CCK-8 assay relative to control. The format is functional. To be noted: A549, 72 h, read-out: GI.
Experiment [2] deals with HCT-116. In words: Antiproliferative activity against human HCT116 cells assessed as growth inhibition at 2 uM after 72 hrs by CCK-8 assay relative to control. The experiment is classed as functional. The note with it: HCT-116, 72 h, read-out: GI.
Experiment [3] has as its system SMMC-7721. In words: Antiproliferative activity against human SMMC7721 cells assessed as growth inhibition at 8 uM after 72 hrs by CCK-8 assay relative to control. The format is functional. To be noted: SMMC-7721, 72 h, read-out: GI.
In experiment [4] the test system is A-375. In words: Antiproliferative activity against human A375 cells assessed as growth inhibition at 8 uM after 72 hrs by CCK-8 assay relative to control. The format is functional. The note with it: A-375, 72 h, read-out: GI. For orientation: Tetrazolium dyes change colour on reduction, which living cells bring about.
Experiment [5] relates to HeLa. In words: Antiproliferative activity against human HeLa cells assessed as growth inhibition at 2 uM after 72 hrs by CCK-8 assay relative to control. The format is functional. The note with it: read-out: GI.
Experiment [6] relates to HCT-116. In words: Antiproliferative activity against human HCT116 cells assessed as decrease in cell viability after 72 hrs by CCK-8 assay. The format is functional, cell-based. To be noted: HCT-116, 72 h. In outline: (§1)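 Cells grown to 70–85% confluence (A375, A549, HCT116 in RPMI1640; HeLa, SMMC7721 in DMEM; 10% FBS, 37 °C, 5% CO2), seeded 4000/well, dosed after 12 h across a concentration range, incubated 72 h, then CCK-8 for 1 h; absorbance at 450 nm. IC50 as mean ± SD of three separate experiments.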

Experiment [7] deals with HCT-116. In words: Antiproliferative activity against human HCT116 cells assessed as growth inhibition at 8 uM after 72 hrs by CCK-8 assay relative to control. The experiment is classed as functional. The note with it: HCT-116, 72 h, read-out: GI.
Experiment [8] concerns A549. In words: Antiproliferative activity against human A549 cells assessed as growth inhibition at 2 uM after 72 hrs by CCK-8 assay relative to control. The format is functional. The note with it: A549, 72 h, read-out: GI.
Experiment [9] relates to A-375. In words: Antiproliferative activity against human A375 cells assessed as growth inhibition at 2 uM after 72 hrs by CCK-8 assay relative to control. The experiment is classed as functional. To be noted: A-375, 72 h, read-out: GI.
Experiment [10] concerns HeLa. In words: Antiproliferative activity against human HeLa cells assessed as growth inhibition at 8 uM after 72 hrs by CCK-8 assay relative to control. The experiment is classed as functional. To be noted: read-out: GI.
Experiment [11] concerns SMMC-7721. In words: Antiproliferative activity against human SMMC7721 cells assessed as decrease in cell viability after 72 hrs by CCK-8 assay. The note with it: SMMC-7721, 72 h. The experiment is classed as functional, cell-based. Put shortly: as §1
Experiment [12] deals with SMMC-7721. In words: Antiproliferative activity against human SMMC7721 cells assessed as growth inhibition at 2 uM after 72 hrs by CCK-8 assay relative to control. The format is functional. The note with it: SMMC-7721, 72 h, read-out: GI.
The test system of experiment [13] is HeLa. In words: Antiproliferative activity against human HeLa cells assessed as decrease in cell viability after 72 hrs by CCK-8 assay. The format is functional, cell-based. In outline:
as §1

For experiment [14], the system named is A549. In words: Antiproliferative activity against human A549 cells assessed as decrease in cell viability after 72 hrs by CCK-8 assay. The format is functional, cell-based. The note with it: A549, 72 h. In outline: as §1
Experiment [15] relates to A-375. In words: Antiproliferative activity against human A375 cells assessed as decrease in cell viability after 72 hrs by CCK-8 assay. The experiment is classed as functional, cell-based. To be noted: A-375, 72 h. Put shortly:
as §1

pIC50: −log10 of the molar value.

The term pIC50 denotes the negative decadic logarithm of the IC50, by convention in mol/L. As for `Nc1ccccc1NC(=O)c1ccc(CSc2ccc(F)cc2)cc1`, the inhibition of growth at 8 µM with A549 [1] was 44.5%; in the experiment on SMMC-7721 [3], 81.9%; in the experiment on A-375 [4] it was 54.3%; in the experiment with HCT-116 [7], 90.6%; with HeLa [10], 79.3%. Further, the inhibition of growth at 2 µM with HCT-116 [2] was 13.5%; in the experiment on HeLa [5], 27.9%; in the experiment on A549 [8], 43.4%; with A-375 [9], 19.4%; with SMMC-7721 [12], 6.58%. The pIC50 was 5.40 with HCT-116 [6], 5.24 in the experiment on SMMC-7721 [11] and 5.30 in the experiment on HeLa [13].
Regarding `Nc1ccccc1NC(=O)c1ccc(CSCCc2ccccc2)cc1`, the pIC50 is 5.49 with A549 [14]; 5.55 in the experiment on HCT-116 [6]; 5.54 in the experiment with A-375 [15]; 5.31 in the experiment on SMMC-7721 [11]; 5.19 in the experiment with HeLa [13]. Besides, the inhibition of growth at 8 µM in the experiment on A549 [1] worked out at 84.1%; in the experiment with SMMC-7721 [3] it was 77.9%; in the experiment on A-375 [4], 69.9%; in the experiment on HCT-116 [7] it was 81.3%; in the experiment with HeLa [10], 74.8%. Also, the inhibition of growth at 2 µM came out at 30.5% in the experiment on HCT-116 [2]; 27.7% with HeLa [5]; 44.9% with A549 [8]; 21.8% in the experiment on A-375 [9]; 28.1% in the experiment on SMMC-7721 [12].
`COC(=O)c1ccccc1SCc1ccc(C(=O)Nc2ccccc2N)cc1`: the inhibition of growth at 8 µM in the experiment with A549 [1] amounted to 46.1%; in the experiment with SMMC-7721 [3], 62.5%; in the experiment on A-375 [4] it was 70.1%; with HCT-116 [7], 92%; in the experiment with HeLa [10], 55.5%. The inhibition of growth at 2 µM with HCT-116 [2] turned out to be 21.8%; with HeLa [5], 29.8%; in the experiment on A549 [8], 44.7%; in the experiment with A-375 [9], 35.1%; in the experiment with SMMC-7721 [12], 18%. The negative logarithm of the IC50 (pIC50) in the experiment with HCT-116 [6] is 5.56; with A-375 [15], 5.44; in the experiment with SMMC-7721 [11], 5.35; in the experiment with HeLa [13], 5.18.
Consider `Nc1ccccc1NC(=O)c1ccc(CSc2cccc(F)c2)cc1`, for which the inhibition of growth at 8 µM in the experiment with A549 [1] came to 72.7%; in the experiment on SMMC-7721 [3] it was 83%; with A-375 [4], 76.2%; in the experiment with HCT-116 [7], 81.3%; in the experiment on HeLa [10], 78.4%. Further, the inhibition of growth at 2 µM came to 5.5% in the experiment on HCT-116 [2]; 22.5% with HeLa [5]; 46.9% in the experiment on A549 [8]; 37.7% with A-375 [9]; 18.6% with SMMC-7721 [12]. Further, the pIC50 in the experiment on HCT-116 [6] is 5.54; with A-375 [15] it was 5.41; in the experiment on SMMC-7721 [11] it was 5.48; with HeLa [13], 5.49.
`COc1ccc(SCc2ccc(C(=O)Nc3ccccc3N)cc2)cc1OC`: the pIC50 in the experiment with A549 [14] is 5.25; in the experiment on HCT-116 [6] it was 5.70; in the experiment on A-375 [15], 5.35; with SMMC-7721 [11] it was 5.47; with HeLa [13], 5.51. Besides, the inhibition of growth at 8 µM came to 80.1% in the experiment with A549 [1]; 78.9% with SMMC-7721 [3]; 84.6% in the experiment on A-375 [4]; 91.5% in the experiment on HCT-116 [7]; 79.9% in the experiment on HeLa [10]. Moreover, the inhibition of growth at 2 µM in the experiment with HCT-116 [2] came out at 33.6%; with HeLa [5] it was 15.2%; with A549 [8] it was 19.9%; in the experiment on A-375 [9] it was 18.1%; with SMMC-7721 [12], 20.2%.
